Data from ChEMBL document CHEMBL3616442, “Unconventional Knoevenagel-type indoles: Synthesis and cell-based studies for the identification of pro-apoptotic agents” (Eur J Med Chem, 2015).

Assays:
CAKI-1 = assay: Growth inhibition of human CAKI-1 cells after 48 hrs by sulforhodamine B assay; format: functional; settings: CAKI-1, 48 h
Procedure, shortened: (§1)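 NCI 60-cell-line screen. Compounds tested at five 10-fold dilutions from 10^-4 to 10^-8 M. Cells exposed for the last 48 h of a 72 h incubation, growth estimated by sulforhodamine B protein assay. GI50 is the concentration giving 50% growth inhibition. Values beyond the tested range are expressed as greater or lesser than the extreme concentration.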

TK-10 = assay: Growth inhibition of human TK10 cells after 48 hrs by sulforhodamine B assay; format: functional; settings: TK-10, 48 h
PC-3 = assay: Growth inhibition of human PC3 cells after 48 hrs by sulforhodamine B assay; format: functional; settings: PC-3, 48 h
[1] = Growth inhibition of human BT549 cells after 48 hrs by sulforhodamine B assay; format: functional; settings: BT-549, 48 h; procedure, shortened: as §1
MDA-MB-231 = assay: Growth inhibition of human MDA-MB-231 cells after 48 hrs by sulforhodamine B assay; format: functional; settings: MDA-MB-231, 48 h; procedure, shortened: as §1
SF-268 = assay: Growth inhibition of human SF268 cells after 48 hrs by sulforhodamine B assay; format: functional; settings: SF-268, 48 h
MDA-MB-468 = assay: Growth inhibition of human MDA-MB-468 cells after 48 hrs by sulforhodamine B assay; format: functional; settings: MDA-MB-468, 48 h; procedure, shortened: as §1
SR = assay: Growth inhibition of human SR cells after 48 hrs by sulforhodamine B assay; format: functional
A498 = assay: Growth inhibition of human A498 cells after 48 hrs by sulforhodamine B assay; format: functional; settings: A498, 48 h; procedure, shortened: as §1
SNB-75 = assay: Growth inhibition of human SNB75 cells after 48 hrs by sulforhodamine B assay; format: functional; settings: SNB-75, 48 h
HT-29 = assay: Growth inhibition of human HT-29 cells after 48 hrs by sulforhodamine B assay; format: functional; settings: HT-29, 48 h; procedure, shortened: as §1
SK-MEL-2 = assay: Growth inhibition of human SK-MEL-2 cells after 48 hrs by sulforhodamine B assay; format: functional; settings: SK-MEL-2, 48 h
K562 = assay: Growth inhibition of human K562 cells after 48 hrs by sulforhodamine B assay; format: functional; settings: K562, 48 h; procedure, shortened: as §1
OVCAR-4 = assay: Growth inhibition of human OVCAR4 cells after 48 hrs by sulforhodamine B assay; format: functional; settings: OVCAR-4, 48 h; procedure, shortened: as §1
SN12C = assay: Growth inhibition of human SN12C cells after 48 hrs by sulforhodamine B assay; format: functional
ACHN = assay: Growth inhibition of human ACHN cells after 48 hrs by sulforhodamine B assay; format: functional; procedure, shortened: as §1
MT4 = assay: Antiproliferative activity against human MT4 cells after 96 hrs by MTT assay; format: functional, cell-based; settings: MT4, 96 h
Procedure, shortened: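 Exponentially growing MT-4 cells (CD4+ human T-cells carrying integrated HTLV-1 genome), seeded at 1×10^5 cells/mL in RPMI-1640 with 10% FCS and antibiotics. Serial dilutions of compound (DMSO stock 100 mM, diluted in medium), 37 °C, 5% CO₂, 96 h. Viability read by MTT. 50% inhibition versus untreated controls by linear regression. Mean ± SD of three independent determinations.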

KM12 = assay: Growth inhibition of human KM12 cells after 48 hrs by sulforhodamine B assay; format: functional; settings: KM12, 48 h; procedure, shortened: as §1
[2] = Growth inhibition of human RPMI8226 cells after 48 hrs by sulforhodamine B assay; format: functional; settings: RPMI-8226, 48 h
[3] = Growth inhibition of human NCI-ADR-RES cells after 48 hrs by sulforhodamine B assay; format: functional; procedure, shortened: as §1
SK-OV-3 = assay: Growth inhibition of human SKOV3 cells after 48 hrs by sulforhodamine B assay; format: functional; settings: SK-OV-3, 48 h
SNB-19 = assay: Growth inhibition of human SNB19 cells after 48 hrs by sulforhodamine B assay; format: functional; settings: SNB-19, 48 h
[4] = Growth inhibition of human HOP92 cells after 48 hrs by sulforhodamine B assay; format: functional; settings: HOP-92, 48 h; procedure, shortened: as §1
HCT-116 = assay: Growth inhibition of human HCT116 cells after 48 hrs by sulforhodamine B assay; format: functional; settings: HCT-116, 48 h; procedure, shortened: as §1
NCI-H322M = assay: Growth inhibition of human NCI-H322M cells after 48 hrs by sulforhodamine B assay; format: functional; procedure, shortened: as §1
IGROV-1 = assay: Growth inhibition of human IGROV1 cells after 48 hrs by sulforhodamine B assay; format: functional; settings: IGROV-1, 48 h; procedure, shortened: as §1
SK-MEL-5 = assay: Growth inhibition of human SK-MEL-5 cells after 48 hrs by sulforhodamine B assay; format: functional; settings: SK-MEL-5, 48 h
NCI-H522 = assay: Growth inhibition of human NCI-H522 cells after 48 hrs by sulforhodamine B assay; format: functional; settings: NCI-H522, 48 h; procedure, shortened: as §1
T47D = assay: Growth inhibition of human T47D cells after 48 hrs by sulforhodamine B assay; format: functional
[5] = Growth inhibition of human LOXIMVI cells after 48 hrs by sulforhodamine B assay; format: functional; settings: LOX IMVI; procedure, shortened: as §1
[6] = Growth inhibition of human RXF393 cells after 48 hrs by sulforhodamine B assay; format: functional; settings: RXF 393, 48 h
DU-145 = assay: Growth inhibition of human DU145 cells after 48 hrs by sulforhodamine B assay; format: functional; settings: DU-145, 48 h; procedure, shortened: as §1
SW-620 = assay: Growth inhibition of human SW620 cells after 48 hrs by sulforhodamine B assay; format: functional; settings: SW-620, 48 h
UACC-257 = assay: Growth inhibition of human UACC257 cells after 48 hrs by sulforhodamine B assay; format: functional; settings: UACC-257, 48 h
Malme-3M = assay: Growth inhibition of human MALME-3M cells after 48 hrs by sulforhodamine B assay; format: functional; procedure, shortened: as §1
[7] = Growth inhibition of human COLO205 cells after 48 hrs by sulforhodamine B assay; format: functional; settings: COLO 205, 48 h; procedure, shortened: as §1
MDA-MB-435 = assay: Growth inhibition of human MDA-MB-435 cells after 48 hrs by sulforhodamine B assay; format: functional; settings: MDA-MB-435, 48 h; procedure, shortened: as §1
HCT-15 = assay: Growth inhibition of human HCT15 cells after 48 hrs by sulforhodamine B assay; format: functional; settings: HCT-15, 48 h; procedure, shortened: as §1
[8] = Growth inhibition of human MOLT4 cells after 48 hrs by sulforhodamine B assay; format: functional; settings: MOLT-4, 48 h; procedure, shortened: as §1
HL-60(TB) = assay: Growth inhibition of human HL-60(TB) cells after 48 hrs by sulforhodamine B assay; format: functional; settings: HL-60, 48 h
Procedure, shortened: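 NCI 60-cell-line screen, HL-60(TB) included. Compound given at five 10-fold dilutions from 10^-4 to 10^-8 M. Cells exposed for the last 48 h of a 72 h incubation. Growth or viability estimated by sulforhodamine B protein assay. GI50 is the concentration giving 50% growth inhibition. Values outside the tested range are reported as greater or less than the highest or lowest concentration.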

HOP-62 = assay: Growth inhibition of human HOP62 cells after 48 hrs by sulforhodamine B assay; format: functional; settings: HOP-62, 48 h; procedure, shortened: as §1
A549 = assay: Growth inhibition of human A549 cells after 48 hrs by sulforhodamine B assay; format: functional; settings: A549, 48 h; procedure, shortened: as §1
U-251 = assay: Growth inhibition of human U251 cells after 48 hrs by sulforhodamine B assay; format: functional; settings: U-251, 48 h

`COc1ccc2[nH]c(-c3ccccc3)c(C=C(C#N)C#N)c2c1` gave a GI50 (CAKI-1) of 4100 nM, a GI50 (TK-10) of 5100 nM and a GI50 (PC-3) of 5400 nM. The GI50 [1] was 2200 nM, the GI50 (MDA-MB-231) was 3800 nM and the GI50 (SF-268) was 8300 nM. It also gave a GI50 (MDA-MB-468) of 2100 nM, a GI50 (SR) of 865 nM and a GI50 (A498) of 2000 nM. It also gave a GI50 (SNB-75) of 2800 nM, a GI50 (HT-29) of 3100 nM and a GI50 (SK-MEL-2) of 5900 nM. For the same compound, the GI50 (K562) was 2100 nM, the GI50 (OVCAR-4) was 5400 nM and the GI50 (SN12C) was 4700 nM. The GI50 (ACHN) was 7400 nM, the EC50 (MT4) was 1000 nM and the GI50 (KM12) was 3500 nM. For the same compound, the GI50 [2] was 2600 nM, the GI50 [3] was 2800 nM and the GI50 (SK-OV-3) was 4800 nM. The GI50 (SNB-19) was 6000 nM, the GI50 [4] was 2400 nM and the GI50 (HCT-116) was 4400 nM. For the same compound, the GI50 (NCI-H322M) was 7400 nM, the GI50 (IGROV-1) was 8400 nM and the GI50 (SK-MEL-5) was 2900 nM. It also gave a GI50 (NCI-H522) of 4600 nM, a GI50 (T47D) of 2300 nM and a GI50 [5] of 4900 nM. It also gave a GI50 [6] of 9800 nM, a GI50 (DU-145) of 6500 nM and a GI50 (SW-620) of 3600 nM. It also gave a GI50 (UACC-257) of 30000 nM, a GI50 (Malme-3M) of 4400 nM and a GI50 [7] of 2100 nM. For the same compound, the GI50 (MDA-MB-435) was 607 nM, the GI50 (HCT-15) was 3200 nM and the GI50 [8] was 3700 nM. The GI50 (HL-60(TB)) was 2500 nM, the GI50 (HOP-62) was 5300 nM and the GI50 (A549) was 7000 nM. For the same compound, the GI50 (U-251) was 3500 nM.

`COc1ccc(-c2[nH]c3ccccc3c2/C=C(\C#N)S(=O)(=O)c2ccccc2)cc1` gave a GI50 (CAKI-1) of 997 nM, a GI50 (TK-10) of 4800 nM and a GI50 (PC-3) of 557 nM. It also gave a GI50 [1] of 1600 nM, a GI50 (MDA-MB-231) of 649 nM and a GI50 (SF-268) of 1100 nM. The GI50 (MDA-MB-468) was < 10 nM, the GI50 (SR) was 350 nM and the GI50 (A498) was 1100 nM. It also gave a GI50 (SNB-75) of 379 nM, a GI50 (HT-29) of 314 nM and a GI50 (SK-MEL-2) of 18100 nM. It also gave a GI50 (K562) of 535 nM, a GI50 (OVCAR-4) of 578 nM and a GI50 (SN12C) of 1500 nM. The GI50 (ACHN) was 1900 nM, the EC50 (MT4) was 200 nM and the GI50 (KM12) was 374 nM. For the same compound, the GI50 [2] was 2100 nM, the GI50 [3] was 428 nM and the GI50 (SK-OV-3) was 528 nM. The GI50 (SNB-19) was 863 nM, the GI50 [4] was 2300 nM and the GI50 (HCT-116) was 399 nM. The GI50 (NCI-H322M) was 1500 nM, the GI50 (IGROV-1) was 19300 nM and the GI50 (SK-MEL-5) was 344 nM. It also gave a GI50 (NCI-H522) of 3000 nM, a GI50 (T47D) of 533 nM and a GI50 [5] of 1300 nM. It also gave a GI50 [6] of 1000 nM, a GI50 (DU-145) of 450 nM and a GI50 (SW-620) of 506 nM. For the same compound, the GI50 (UACC-257) was 10700 nM, the GI50 (Malme-3M) was 1200 nM and the GI50 [7] was 254 nM. For the same compound, the GI50 (MDA-MB-435) was 203 nM, the GI50 (HCT-15) was 554 nM and the GI50 [8] was 871 nM. For the same compound, the GI50 (HL-60(TB)) was 294 nM, the GI50 (HOP-62) was 1000 nM and the GI50 (A549) was 803 nM. It also gave a GI50 (U-251) of 473 nM.
